Measured values: article PMC4245164 (ACS Chemical Biology, 2014)

Key:
[1] = test system: Pmp22; assay: S16 GLuc and secNLuc Pmp22 reporter qHTS follow-up assays; type: cell-based, rat; conditions: for potency on Pmp22 expression: data not shown; for effect on reporter activity: GLuc and secNLuc reporters
[2] = test system: Pmp22; assay: S16 secNLuc reporter cell assay; type: cell-based, rat
[3] = test system: PMP22 regulatory element; assay: S16 intronic enhancer FLuc reporter assay; type: cell-based, rat; conditions: retest after completion of the study
Outline: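 S16 cells carrying a randomly integrated firefly luciferase reporter driven by the Pmp22 intronic enhancer were retested with test compound after the main study. Data are shown with standard deviation of two replicates.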

[4] = test system: major myelin genes and their regulators; assay: Quantitative RT-PCR of co-regulated myelin genes and regulators in S16 cells; type: cell-based, rat; conditions: qRT-PCR, 1 or 10 nM, 24 h
Outline: (§1)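 S16 rat Schwann cells were plated at 2×10^5 cells/well in 6-well plates. They were treated for 24 h with test compound at 1 nM or 10 nM, or with DMSO (0.6%) only. RNA was purified and reverse-transcribed to cDNA. qPCR used SYBR green reactions or Taqman-based custom microfluidic arrays. Data were normalized to ActB and expressed relative to the untreated sample, set to 1 for each gene.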

[5] = test system: Pmp22; assay: Quantitative RT-PCR of endogenous Pmp22 in S16 cells; type: cell-based, rat; conditions: qRT-PCR, 1 or 10 nM, 24 h
Outline: as §1

[6] = test system: CMT1A patients; conditions: human clinical trials; cited from earlier work

SMILES: COc1ccc2c(c1)c(C1=C(c3c[nH]c4ccccc34)C(=O)NC1=O)cn2CCCN(C)C [Go 6983]
- potency on Pmp22 expression [1]: lack of potency

SMILES: Cn1cc(C2=C(c3cn(C4CCN(Cc5ccccn5)CC4)c4ccccc34)C(=O)NC2=O)c2ccccc21 [enzastaurin]
- potency on Pmp22 expression [1]: lack of potency

SMILES: CC#C[C@]1(O)CC[C@H]2[C@@H]3CCC4=CC(=O)CCC4=C3[C@@H](c3ccc(N(C)C)cc3)C[C@@]21C [mifepristone]
- effect on reporter activity [1]: marginal effect

SMILES: CC(=O)[C@@]1(O)CC[C@H]2[C@@H]3CCC4=CC(=O)CC[C@]4(C)C3(F)[C@@H](O)C[C@@]21C (stereo partly drawn) [flugestone]
- effect on reporter activity [1]: increasing reporter activity

SMILES: CCCCCCCCCCCCCC(=O)O[C@@H]1[C@@H](C)[C@@]2(O)[C@@H](C=C(CO)C[C@]3(O)C(=O)C(C)=C[C@@H]23)[C@@H]2C(C)(C)[C@]12OC(C)=O [PMA, Phorbol 12-myristate 13-acetate]
- effect on Pmp22 reporter expression ([2]; nanomolar levels, 24 h, secNLuc S16 cell line): repression

SMILES: CCC/C=C/C=C/C(=O)O[C@H]1/C(=C/C(=O)OC)C[C@H]2C[C@H]([C@@H](C)O)OC(=O)C[C@H](O)C[C@@H]3C[C@H](OC(C)=O)C(C)(C)[C@](O)(C[C@@H]4C/C(=C/C(=O)OC)C[C@H](/C=C/C(C)(C)[C@]1(O)O2)O4)O3 [bryostatin, Bryostatin 1]
- efficacy relative to the control, bortezomib ([2]; S16 NLuc assay, full titration response profile): partial efficacy
- effect in the intronic FLuc assay [3]: no inhibitory effect
- Myelin-associated glycoprotein expression [4]: decline to a greater degree than Pmp22
- Periaxin expression [4]: decline to a greater degree than Pmp22
- expression of most of the other tested genes [4]: not affected
- Pmp22 expression relative to untreated S16 cells [5]: ≤ 50%

SMILES: O=C1O[C@H]([C@@H](O)CO)C(O)=C1O [ascorbic acid]
- effect in CMT1A patients [6]: have not shown a significant effect
